Results as given in ChEMBL document CHEMBL5252534, “Discovery of a Noncovalent, Mutant-Selective Epidermal Growth Factor Receptor Inhibitor” (J Med Chem, 2016).
Converted amounts (≈) assume the structure as drawn. The source made the active and inactive calls. The calls are words filed in the database; no cut-off is given here.

Tests used:
[1] = Aqueous kinetic solubility of compound in PBS buffer at pH 7.4 at 100 uM incubated for 24 hrs by LC/CLND analysis; assay type: physicochemical; conditions: read-out: Kinetic_solubility
Procedure, shortened: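 Kinetic aqueous solubility measured at pH 7.4.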

[2] = Apparent permeability across apical to basolateral side in dog MDCK cells; assay type: ADME, cell-based, Canis lupus familiaris
[3] = Clearance in human hepatocyte; assay type: ADME, cell-based; conditions: hepatocytes
Procedure, shortened: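 Cryopreserved human hepatocytes used; intrinsic clearance converted to predicted hepatic clearance as (Q × Clint)/(Q + Clint) using liver blood flow Q.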

[4] = Clearance in human liver microsomes; assay type: ADME, Microsome
Procedure, shortened: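 Incubation with human liver microsomes; intrinsic clearance scaled to predicted hepatic clearance as Clhep = (Q × Clint)/(Q + Clint), where Q is liver blood flow.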

[5] = target: T1, Epidermal growth factor receptor (Homo sapiens, UniProt P00533); assay: Inhibition of EGFR autophosphorylation in human NCI-H292 cells harboring harboring wild type EGFR preincubated for 60 mins followed by EGF stimulation and measured after 8 mins by SULFO-TAG based electrochemiluminescent assay; assay type: cell-based
[6] = target: T2, Epidermal growth factor receptor (Homo sapiens, UniProt P00533, 746-750DEL); assay type: cell-based, PC-9
[7] = target: T3, Epidermal growth factor receptor (Homo sapiens, UniProt P00533, 746-750DEL/T790M); assay type: cell-based, PC-9/ER1
[8] = target: T4, Epidermal growth factor receptor (Homo sapiens, UniProt P00533, L858R/T790M); assay type: cell-based, NCI-H1975
[9] = target: T1, Epidermal growth factor receptor; assay: Inhibition of wild type human EGFR assessed as apparent inhibition constant using Fl-EEPLYWSFPAKKK-CONH2 as substrate preincubated for 30 mins followed by addition of substrate and measured after 30 mins by Morrison plot analysis; conditions: read-out: Ki(app)
Target sequence in this assay (P00533 whole entry): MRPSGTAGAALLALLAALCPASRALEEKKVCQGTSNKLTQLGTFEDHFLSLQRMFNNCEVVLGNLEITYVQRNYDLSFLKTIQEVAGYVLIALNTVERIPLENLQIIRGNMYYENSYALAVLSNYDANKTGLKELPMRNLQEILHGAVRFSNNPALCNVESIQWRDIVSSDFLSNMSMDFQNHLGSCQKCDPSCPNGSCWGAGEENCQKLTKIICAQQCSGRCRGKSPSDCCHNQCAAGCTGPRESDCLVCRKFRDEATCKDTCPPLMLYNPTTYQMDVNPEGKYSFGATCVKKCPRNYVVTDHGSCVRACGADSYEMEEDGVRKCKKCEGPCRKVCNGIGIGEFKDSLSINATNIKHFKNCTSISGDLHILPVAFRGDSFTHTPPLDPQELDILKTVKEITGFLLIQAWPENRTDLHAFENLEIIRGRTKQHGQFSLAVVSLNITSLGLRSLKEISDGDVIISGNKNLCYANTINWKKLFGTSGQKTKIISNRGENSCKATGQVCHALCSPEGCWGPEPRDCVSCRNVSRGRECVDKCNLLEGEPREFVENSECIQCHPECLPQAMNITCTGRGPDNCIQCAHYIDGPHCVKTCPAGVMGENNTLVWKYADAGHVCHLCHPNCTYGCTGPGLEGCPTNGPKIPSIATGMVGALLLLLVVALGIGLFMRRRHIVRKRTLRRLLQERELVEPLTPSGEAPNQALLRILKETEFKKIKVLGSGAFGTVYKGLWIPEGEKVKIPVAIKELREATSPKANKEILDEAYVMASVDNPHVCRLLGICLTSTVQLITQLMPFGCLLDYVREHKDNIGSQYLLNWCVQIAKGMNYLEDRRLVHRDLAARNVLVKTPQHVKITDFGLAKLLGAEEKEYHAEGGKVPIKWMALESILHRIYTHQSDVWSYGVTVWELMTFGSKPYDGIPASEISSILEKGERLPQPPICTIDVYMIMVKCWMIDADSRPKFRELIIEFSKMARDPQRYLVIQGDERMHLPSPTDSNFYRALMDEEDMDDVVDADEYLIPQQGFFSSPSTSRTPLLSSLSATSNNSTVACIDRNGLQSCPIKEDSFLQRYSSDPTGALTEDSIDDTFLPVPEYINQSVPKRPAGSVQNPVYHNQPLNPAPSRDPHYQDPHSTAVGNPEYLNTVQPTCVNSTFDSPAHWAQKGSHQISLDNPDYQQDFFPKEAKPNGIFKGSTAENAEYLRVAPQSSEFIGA

[10] = target: T4, Epidermal growth factor receptor; assay: Inhibition of human EGFR T790M/L858R double mutant assessed as apparent inhibition constant using Fl-EEPLYWSFPAKKK-CONH2 as peptide substrate preincubated for 30 mins followed by addition of substrate and measured after 30 mins by Morrison plot analysis; conditions: read-out: Ki(app)
[11] = tested on: NCI-H1975; assay: Antiproliferative activity against human NCI-H1975 cells harboring harboring EGFR L858R/T790M double mutant assessed as reduction in cell viability; assay type: functional, cell-based
[12] = tested on: PC-9; assay: Antiproliferative activity against human PC-9 cells harboring harboring EGFR del (746 to 750) mutant assessed as reduction in cell viability; assay type: functional, cell-based
[13] = Clearance in mouse plasma at 5 mg/kg,iv; assay type: ADME, organism-based
Procedure, shortened: (§1)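 Single intravenous dose as a solution in 10/35/55 ethanol/PEG/water (mouse 5 mg kg−1; dog 1 mg kg−1); plasma clearance and steady-state volume of distribution derived from the plasma profile.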

[14] = Volume of distribution at steady state in mouse at 5 mg/kg,iv; assay type: ADME, organism-based; conditions: in vivo, read-out: Vdss; procedure, shortened: as §1
[15] = Clearance in dog plasma at 1 mg/kg,iv; assay type: ADME, organism-based, Canis lupus familiaris; procedure, shortened: as §1
[16] = Volume of distribution at steady state in dog at 1 mg/kg,iv; assay type: ADME, organism-based, Canis lupus familiaris; conditions: in vivo, read-out: Vdss; procedure, shortened: as §1
[17] = Oral bioavailability in mouse at 25 mg/kg; assay type: ADME, organism-based; conditions: in vivo
Procedure, shortened: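 Mouse dosed orally at 25 mg kg−1 as a solution in corn oil; bioavailability compared against the iv arm (5 mg kg−1 in ethanol/PEG/water).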

[18] = Oral bioavailability in dog at 2 mg/kg; assay type: ADME, organism-based, Canis lupus familiaris; conditions: in vivo
Procedure, shortened: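 Dog dosed orally at 2 mg kg−1 as a suspension in MCT; bioavailability compared against iv dosing at 1 mg kg−1 in ethanol/PEG/water.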

[19] = tested on: Plasma; assay: Time during which free plasma concentration exceeds IC50 for inhibition of human EGFR T790M/L858R double mutant autophosphorylation in human NCI-H1975 cells xenografted in SCID mouse at 50 mg/kg, po
[20] = tested on: Plasma; assay: Time during which free plasma concentration exceeds IC50 for inhibition of human EGFR T790M/L858R double mutant autophosphorylation in human NCI-H1975 cells xenografted in SCID mouse at 100 mg/kg, po
[21] = tested on: Epidermal growth factor receptor (Homo sapiens), P00533 [L858R,T790M]; assay: In vivo inhibition of EGFR L858R/T790M double mutant in SCID mouse xenografted with human NCI-H1975 cells assessed as reduction in EGFR L858R/T790M double mutant phosphorylation at Y1068 residue at 50 mg/kg, po and measured after 8 hrs by MSD assay; assay type: functional, organism-based
Procedure, shortened: (§2)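 H1975 tumor-bearing mice given a single oral dose of 50 or 100 mg/kg; tumors collected at set times; phospho-EGFR, ERK and AKT measured by MSD immunoassay; four animals per group, individual animals plotted.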

[22] = tested on: Epidermal growth factor receptor (Homo sapiens), P00533 [L858R,T790M]; assay: In vivo inhibition of EGFR L858R/T790M double mutant in SCID mouse xenografted with human NCI-H1975 cells assessed as reduction in ERK1/2 phosphorylation at 50 mg/kg, po and measured after 8 hrs by MSD assay; assay type: functional, organism-based; procedure, shortened: as §2
[23] = tested on: Epidermal growth factor receptor (Homo sapiens), P00533 [L858R,T790M]; assay: In vivo inhibition of EGFR L858R/T790M double mutant in SCID mouse xenografted with human NCI-H1975 cells assessed as reduction in AKT phosphorylation at S473 residue at 50 mg/kg, po and measured after 8 hrs by MSD assay; assay type: functional, organism-based; procedure, shortened: as §2
[24] = tested on: Epidermal growth factor receptor (Homo sapiens), P00533 [L858R,T790M]; assay: In vivo inhibition of EGFR L858R/T790M double mutant in SCID mouse xenografted with human NCI-H1975 cells assessed as reduction in EGFR L858R/T790M double mutant phosphorylation at Y1068 residue at 100 mg/kg, po and measured after 16 hrs by MSD assay; assay type: functional, organism-based; procedure, shortened: as §2
[25] = tested on: Epidermal growth factor receptor (Homo sapiens), P00533 [L858R,T790M]; assay: In vivo inhibition of EGFR L858R/T790M double mutant in SCID mouse xenografted with human NCI-H1975 cells assessed as reduction in ERK1/2 phosphorylation at 100 mg/kg, po and measured after 16 hrs by MSD assay; assay type: functional, organism-based; procedure, shortened: as §2
[26] = tested on: Epidermal growth factor receptor (Homo sapiens), P00533 [L858R,T790M]; assay: In vivo inhibition of EGFR L858R/T790M double mutant in SCID mouse xenografted with human NCI-H1975 cells assessed as reduction in AKT phosphorylation at S473 residue at 100 mg/kg, po and measured after 16 hrs by MSD assay; assay type: functional, organism-based; procedure, shortened: as §2
[27] = Fraction unbound in SCID mouse plasma at 50 to 100 mg/kg,po and measured upto 16 hrs by LC-MS assay; assay type: ADME, organism-based; conditions: in vivo, dose 50-100 mg/kg
[28] = target: T3, Epidermal growth factor receptor; assay: Inhibition of human EGFR T790M/del (746 to 750 residues) mutant assessed as apparent inhibition constant using Fl-EEPLYWSFPAKKK-CONH2 peptide as substrate preincubated for 30 mins followed by addition of substrate and measured after 30 mins by Morrison plot analysis; conditions: read-out: Ki(app)
Procedure, shortened: (§3)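 Biochemical kinase Ki determination; reported values are geometric means of at least two independent experiments.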

[29] = target: Epidermal growth factor receptor (Homo sapiens, UniProt P00533, L858R); assay: Inhibition of human EGFR L858R mutant assessed as apparent inhibition constant using Fl-EEPLYWSFPAKKK-CONH2 peptide as substrate preincubated for 30 mins followed by addition of substrate and measured after 30 mins by Morrison plot analysis; conditions: read-out: Ki(app); procedure, shortened: as §3
[30] = target: T2, Epidermal growth factor receptor; assay: Inhibition of human EGFR del (746 to 750) mutant assessed as apparent inhibition constant using Fl-EEPLYWSFPAKKK-CONH2 as substrate preincubated for 30 mins followed by addition of substrate and measured after 30 mins by Morrison plot analysis; conditions: read-out: Ki(app); procedure, shortened: as §3

T2 sequence (P00533 whole entry, looked up, stated change not applied): as the sequence (P00533 whole entry) above
T3 sequence (P00533 whole entry, looked up, stated change not applied): as the sequence (P00533 whole entry) above
Epidermal growth factor receptor (Homo sapiens), P00533 [L858R,T790M], sequence (P00533 whole entry T790M/L858R, looked up): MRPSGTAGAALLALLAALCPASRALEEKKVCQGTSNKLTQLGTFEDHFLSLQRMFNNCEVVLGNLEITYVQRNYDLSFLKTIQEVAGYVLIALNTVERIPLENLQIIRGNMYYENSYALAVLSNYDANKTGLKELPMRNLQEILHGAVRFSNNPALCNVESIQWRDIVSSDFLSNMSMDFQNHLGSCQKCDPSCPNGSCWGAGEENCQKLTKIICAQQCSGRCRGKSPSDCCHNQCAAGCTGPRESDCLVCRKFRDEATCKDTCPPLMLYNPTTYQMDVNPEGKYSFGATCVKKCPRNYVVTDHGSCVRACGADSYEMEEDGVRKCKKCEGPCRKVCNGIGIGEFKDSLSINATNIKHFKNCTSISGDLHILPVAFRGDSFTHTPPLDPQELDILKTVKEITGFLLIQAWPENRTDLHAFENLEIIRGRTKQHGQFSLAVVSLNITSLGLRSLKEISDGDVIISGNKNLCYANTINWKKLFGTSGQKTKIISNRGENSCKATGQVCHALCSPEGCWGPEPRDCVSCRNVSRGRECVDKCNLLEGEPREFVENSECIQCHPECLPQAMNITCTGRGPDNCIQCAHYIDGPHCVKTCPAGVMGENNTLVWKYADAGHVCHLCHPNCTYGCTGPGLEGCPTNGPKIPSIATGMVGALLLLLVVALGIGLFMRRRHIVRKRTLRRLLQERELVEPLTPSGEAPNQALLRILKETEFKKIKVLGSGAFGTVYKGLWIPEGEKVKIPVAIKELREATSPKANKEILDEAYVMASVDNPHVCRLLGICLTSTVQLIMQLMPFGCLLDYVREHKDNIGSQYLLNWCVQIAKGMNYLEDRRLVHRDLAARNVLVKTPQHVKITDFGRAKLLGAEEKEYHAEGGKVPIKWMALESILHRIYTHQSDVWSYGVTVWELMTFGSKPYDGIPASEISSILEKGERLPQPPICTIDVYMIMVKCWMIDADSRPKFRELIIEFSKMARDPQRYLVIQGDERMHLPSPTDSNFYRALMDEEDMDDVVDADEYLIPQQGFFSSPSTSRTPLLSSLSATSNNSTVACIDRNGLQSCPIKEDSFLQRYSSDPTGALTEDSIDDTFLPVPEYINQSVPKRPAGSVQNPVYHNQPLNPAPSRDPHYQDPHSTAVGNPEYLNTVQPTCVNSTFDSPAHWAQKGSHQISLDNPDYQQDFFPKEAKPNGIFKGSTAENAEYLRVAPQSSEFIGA

Compound | solubility kinetic at 24 h, 100 µM [1] [µM] | Papp A→B [2] [×10⁻⁶ cm/s] | CLhep predicted [3] [mL/min/kg] | CLhep predicted [4] [mL/min/kg] | IC50 [5] [nM] | IC50 [6] [nM] | IC50 [7] [nM] | IC50 [8] [nM] | Ki [9] [nM] | Ki [10] [nM] | Ki [28] [nM] | Ki [29] [nM] | Ki [30] [nM] | also measured
CC(C)n1nc(N2CCC(O)CC2)c2cnc(Nc3ccnc(-c4cnn(S(=O)(=O)C5CC5)c4)n3)cc21 | 1 (≈ 0.524 µg/mL) | 12 | 7.7 | 7 |  |  |  |  |  |  |  |  |  | 
CC(C)c1nn(C(C)C)c2cc(Nc3ccnc(-c4cnn(S(=O)(=O)C5CC5)c4)n3)ncc12 | < 1 | 3.9 | 15 | 8.5 | > 10000 | 3000 | 910 | 2400 | < 531 |  |  |  |  | 
CC(C)n1nc(N2CC(CO)C2)c2cnc(Nc3ccnc(-c4cnn(S(=O)(=O)C5CC5)c4)n3)cc21 | 3 (≈ 1.53 µg/mL) | 8.1 | 13 | 10 | 96 | 28 | 8.1 | 19 | 2 | < 0.6 |  |  |  | 
CC[C@H](C)n1nc(N2CC(C(C)(C)O)C2)c2cnc(Nc3ccnc(-c4cnn(S(=O)(=O)C5CC5)c4)n3)cc21 | 2 (≈ 1.1 µg/mL) | 8.9 | 2.7 | 3.8 | 218 | 33 | 8 | 27 |  |  |  |  |  | IC50 [11]: 361 nM; IC50 [12]: 151 nM; clearance [13]: 104 mL/min/kg; Vd [14]: 3.4 L/kg; clearance [15]: 13 mL/min/kg; Vd [16]: 6.9 L/kg; bioavailability [17]: 19%; bioavailability [18]: 30%; T>IC50 [19]: 8 h; T>IC50 [20]: 16 h; inhibition [21]: Active; inhibition [22]: Active; inhibition [23]: Active; inhibition [24]: Active; inhibition [25]: Active; inhibition [26]: Active; Fu [27]: 0.009
CC(C)n1nc(N2CC(C(C)(C)O)C2)c2cnc(Nc3ccnc(-c4cnn(S(=O)(=O)C5CC5)c4)n3)cc21 | < 1 | 20 | 7.1 | 8.9 | 210 | 130 | 10 | 32 | 7 | < 0.6 |  |  |  | 
Cc1nc2cnc(Nc3ccnc(-c4cnn(S(C)(=O)=O)c4)n3)cc2n1C(C)C |  |  |  |  |  |  |  |  | 324 |  | 3.5 | 126 | 38 | 
Cc1nc2cnc(Nc3ccnc(N4CC[C@H](O)[C@H](F)C4)n3)cc2n1C(C)C (racemic) |  | 19 | 9 | 5.2 |  |  |  |  |  |  | 43 | 1100 | 1300 | 
CC(C)n1cc(C(N)=O)c2cnc(Nc3ccnc(-c4cnn(S(=O)(=O)C5CC5)c4)n3)cc21 | < 1 | 4.5 |  |  |  |  |  |  | 7.8 | 1.1 | 0.35 | 4.1 | 1.2 | 
CC(C)n1cc(C(=O)NC2CCOCC2)c2cnc(Nc3ccnc(-c4cnn(S(=O)(=O)C5CC5)c4)n3)cc21 | 11 (≈ 6.06 µg/mL) | 4.6 |  |  |  |  |  |  | 3.4 | 1.2 | 1.6 | 3.8 | 1.4 | 
